Bioassay records: PubChem, several laboratories
TNAP act DEA: activates human TNAP at intermediate phosphate acceptor concentration; P05186; purified TNAP, CDP-star luminescence, 100 mM DEA, 30 min; hits give high values; scale: 0 levamisole-inhibited, 1 vehicle-only enzyme; activation factor at 20 µM; 64,000 tested, under 10 active; AID 813;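 active = activation factor of at least 2 at 20 µM, relative to controls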
Ec RNAP inh: inhibitors of Escherichia coli RNA polymerase. hit rate 0.2% among 62,000. inhibition, %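 (tested at 10 µM)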. E. coli RNA polymerase, fluorescence transcription assay. AID 559. P0A8V2; in the data active = inhibition above about 20%;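 also: 0% = enzyme without compound and 100% = no enzyme blank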
DPM-DC inhibit: blocks S. pneumoniae diphosphomevalonate decarboxylase; purified DPM-DC, PK/LDH coupled NADH fluorescence; calls only at 10 µM; hit rate 0.49% among 65,000; AID 556;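 active = the 320 compounds with the highest percent inhibition in the single-dose primary screen, excluding strongly autofluorescent ones, cut at about 32% in these data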;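 also: kinetic rate of NADH fluorescence loss reporting ADP formed by the decarboxylase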
PMK inhibit: S. pneumoniae PMK inhibition; purified PMK, PK/LDH-coupled NADH absorbance 340 nm; inhibition, % at 10 µM; hit rate 0.49% among 65,000; AID 539;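 active = top-ranked compounds by inhibition in the single 10 µM screen, taking a fixed number of the strongest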;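 also: 0% = full reaction with DMSO carrier and 100% = background rate without enzyme reaction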
AP ELISA ortho: alternative pathway complement inhibition, orthogonal assay; AID 1235; inhibition, % at 5 µM; hit rate 0.08% among 62,000; Human serum alternative complement pathway, LPS-coated ELISA, C3 deposition; tested in compound mixtures;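 active = inhibition above 30% in each of the two pooled mixtures holding the compound, so the lower value exceeds 30%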;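 also: 0% = serum in Mg-EGTA without compound and 100% = EDTA serum blank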
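Test system – human serum alternative complement pathway, C3 deposition on LPS-coated wells · Buffer or medium – diluted human serum in Mg2+-EGTA GVB++ · Compound dosing – 5 µM each compound, pools of ten, 50 µM per pool · Schedule – 1 h serum-compound exposure at 37 °C · Measured by – Anti-C3 ELISA, OD 450 nm · Read-out basis – percent inhibition of C3 deposition onto LPS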
MK inhibit: S. pneumoniae mevalonate kinase inhibition | purified MK, PK/LDH-coupled NADH absorbance 340 nm | inhibition, % at 10 µM | hit rate 0.48% among 65,000;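 active = ranked among the strongest by inhibition in the single 10 µM screen, a fixed top-ranked set picked for dose follow-up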
Numbers without * were called inactive; i = inactive; · = not tested or not shown; + = active, no number. Most compounds without a hit are left out; they make up all but 1.5% or so of the library.

SMILES	TNAP act DEA	Ec RNAP inh	DPM-DC inhibit	PMK inhibit	AP ELISA ortho	MK inhibit
OCC1CCCN(Cc2ccc(-c3ccccc3)cc2)C1 (stereo not drawn)	0.9	5	i	1	-4	41*
CC1(C(=O)NCc2cccnc2)CCC(=O)N1CCc1ccccc1 (stereo not drawn)	0.9	2	i	23	14	7
COc1cccc(CN2CCN(C(=O)c3cccc(F)c3)CC2)c1	0.9	3	i	0	7	51*
CCOC(=O)C1CCCCN1Cc1ccc(F)c(Br)c1 (stereo not drawn)	0.9	-3	i	0	-14	45*
Cc1ccc(-c2cn3c(=S)[nH]nc3s2)cc1	0.8	5	i	16	13	99*
COc1ccc(-n2c(SCc3nnc(-c4ccccc4)o3)nnc2-c2ccccc2)cc1	0.9	7	i	26*	7	2
CCn1ncc(C2=NOC(C(=O)NCc3ccc(Cl)cc3)C2)c1C (stereo not drawn)	0.9	10	i	9	9	1
CCOC(=O)C1=C(C)Nc2ccccc2N=C1NC(=O)CCCN1C(=O)c2ccccc2C1=O	1	6	i	27*	-4	2
S=c1[nH]nc(-c2ccncc2)n1Cc1ccccc1	0.9	2	i	16	10	18
O=C(CN1C(=O)CCC1=O)Nc1nc(-c2nc3ccccc3s2)cs1	0.9	7	·	3	14	5
O=S(=O)(Nc1ccc(-c2nc3cccnc3s2)cc1)c1cccs1	1	-126	·	14	24	5
Cc1cc(C)c2c(n1)nn1c(N3CCN(c4ccccc4)CC3)cc(C)nc21	0.9	·	+	2	6	10
Cc1cc(C)c(S(=O)(=O)NCc2cn3c(C)csc3n2)cc1C	0.9	15	+	1	12	8
O=C(CCn1ccc2ccccc21)Nc1ccc(N2CCOCC2)cc1	1	-7	i	6	22	8
CS(=O)(=O)N1CCCC(C(=O)NCc2ccccn2)C1 (stereo not drawn)	0.9	3	i	29*	3	0
CCS(=O)(=O)N1CCC(C(=O)NCc2ccco2)CC1	0.8	2	i	26*	9	0
COc1ccc(-c2cc(C(=O)OCC(=O)N(C)C)c3ccccc3n2)cc1	1	-1	+	12	-11	7
Cc1cccc(C)c1NC(=O)C(c1ccccc1)N1CCC2(CC1)OCCO2 (stereo not drawn)	1	1	i	12	8	3
Cn1c(=O)c2cc(S(=O)(=O)N3CCOCC3)ccc2n(C)c1=O	0.8	3	i	4	0	4
OCCN(Cc1ccccc1)CC1CCCCC1	1	1	i	0	17	43*
CCCN(CCO)Cc1cccc(Cl)c1	0.9	7	i	0	17	41*
CCNc1cc2n(c(=O)n1)CCc1cc(OC)c(OC)cc1-2	1	-8	i	0	0	1
O=C1CN(C(=O)COC(=O)c2ccccc2NC(=O)c2ccco2)c2ccccc2N1	0.8	-4	i	0	-4	0
CCCc1nnc(NC(=O)CCC(=O)Nc2ccc(F)cc2)s1	0.8	7	i	13	2	12
CCN(CC)CCNC(=O)CCCCn1c(=S)[nH]c2c([nH]c3ccc(OC)cc32)c1=O	0.9	1	i	1	6	42*
SMILES	TNAP act DEA	Ec RNAP inh	DPM-DC inhibit	PMK inhibit	AP ELISA ortho	MK inhibit
CCCCNc1nc2c(c(=O)n(C)c(=O)n2C)n1CCC	0.9	4	i	26*	1	4
Nc1cc(N)cc(-c2nc3ccccc3[nH]2)c1	0.9	-6	+	10	5	7
CC(=O)N1CCc2cc(S(=O)(=O)NC3CCCc4ccccc43)ccc21 (stereo not drawn)	0.9	9	i	27*	5	0
O=C(Cc1cccs1)N(Cc1ccco1)C1(C(=O)NC2CCCC2)CCCCC1	0.9	5	i	1	5	11
COCCNC(=O)c1cnn2c(C(F)(F)F)cc(-c3ccc4c(c3)OCO4)nc12	0.8	7	+	10	-2	11
CC(=O)N1CCC(N2CCN(c3ccccc3F)CC2)CC1	0.9	13	i	36*	3	32
COc1ccc(C2C(=O)N(C3CCCCC3)CC(=O)N2CCc2ccccc2)cc1OC (stereo not drawn)	1	-3	i	26*	-6	0
Cn1cccc1Cc1nnc(SCC(=O)NCc2ccccc2)n1-c1ccc(F)cc1	1	-2	i	10	3	8
Cc1cccc2cc(CN(Cc3ccco3)S(=O)(=O)c3ccc4c(c3)OCCO4)c(=O)[nH]c12	0.9	6	+	5	-4	5
CCC(C)(C)NC(=O)C(c1ccccc1F)N(Cc1ccco1)C(=O)c1csnn1 (stereo not drawn)	0.9	7	i	38*	6	0
COc1cc(CNc2ccc(N3CCOCC3)c(C(=O)O)c2)ccc1OCC(N)=O	0.9	1	+	2	-3	6
OCCN(Cc1ccccc1)Cc1ccccc1F	0.9	3	i	7	11	48*
CCOCCCN1C(=O)CN(C2CCCCC2)C(=O)C1c1ccc(OC)c(OC)c1 (stereo not drawn)	0.9	12	i	20	-9	0
Cc1cc(N2C(=O)C3C4C=CC(C4)C3C2=O)ccc1Br (stereo not drawn)	0.9	13	i	15	-1	13
CN(Cc1c(O)ccc2c1oc(=O)c1ccccc12)C1CCCCC1	0.9	11	i	18	·	50*
Cc1ccnc(NC(=O)CCC(=O)N(CC(=O)NCC2CCCO2)Cc2ccc(F)cc2)c1 (stereo not drawn)	0.9	3	i	21	-3	10
CCc1ccc(O)c(N=Cc2ccccc2O)c1	1	27*	i	7	19	1
Cc1ccc(-c2csc3ncnc(Sc4nnc(CN5CCCCCC5=O)o4)c23)cc1	0.9	7	i	14	4	13
CCNC(=O)CN(C1CCCCC1)S(=O)(=O)c1ccc(F)cc1	0.9	6	i	0	3	5
CCN(CC)C(=O)c1sc2nc(-c3ccncc3)[nH]c(=O)c2c1C	·	9	·	17	-2	4
CCOc1ccc(-c2cc(C(=O)O)c3ccccc3n2)c(OCC)c1	·	·	i	0	·	6
COCCN(Cc1cc2cc3c(cc2[nH]c1=O)OCO3)C(=O)c1cccs1	1	6	+	10	0	6
CC(C)(C)NC(=O)C(c1ccc(F)cc1)N(Cc1ccco1)C(=O)c1csnn1 (stereo not drawn)	0.9	8	i	0	9	8
CN(C)CCN(C)Cc1ccc2c(c1)Cc1ccccc1-2	1	1	i	0	4	4
O=c1cc(CSc2ccc(S(=O)(=O)N3CCCCC3)cn2)nc2sccn12	1	4	i	14	-23	6
S=c1[nH]nc(-c2ccccc2)n1C1C=CCCC1 (stereo not drawn)	0.9	3	+	11	3	14
